# Source: ChEMBL document CHEMBL4414577, “Discovery of Pyrrolo[2,3-b]pyridine (1,7-Dideazapurine) Nucleoside Analogues as Anti-Trypanosoma cruzi Agents” (J Med Chem, 2019)
# Activity calls are given as the source filed them. No cut-off for these calls is given here.
# Key:
# [1] = Toxicity in Swiss Webster mouse infected with Trypanosoma cruzi Y trypomastigotes assessed as body weight loss at 25 mg/kg, po administered twice daily via gavage for 5 days starting from 5 days post-infection and measured daily up to 40 days post-infection; format: organism-based; conditions: in vivo
# Outline: (§1)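 Male Swiss Webster mice were infected i.p. with 10⁴ Y-strain trypomastigotes and treated by oral gavage for 5 days from 5 dpi. Regimens were 25 mg/kg b.i.d. (10% EtOH/citrate vehicle) or benznidazole 100 mg/kg s.i.d. Body weight and visual clinical signs were monitored, with daily mortality checks up to 40 dpi. There were six mice per group.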
# Trypanosoma cruzi [2] = assay: Antitrypanosomal activity against bloodstream form of Trypanosoma cruzi Y trypomastigotes measured after 24 hrs by Neubauer chamber-based light microscopic analysis; format: functional, organism-based
# Trypanosoma cruzi [3] = assay: Antitrypanosomal activity against Trypanosoma cruzi Tulahuen CL2 amastigotes infected in human MRC5 SV2 cells incubated for 7 days by chlorophenol red beta-D-galactopyranoside substrate based spectrophotometric assay; format: functional, organism-based; conditions: Tulahuen CL2, MRC-5 SV2, 168 h
# Outline: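 Intracellular amastigotes of β-galactosidase-expressing Tulahuen strain grown in MRC-5 fibroblast host cells. EC50 in μM given as mean and SEM of two or three independent experiments; some values come from a single determination.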
# Trypanosoma cruzi [4] = assay: In vivo antitrypanosomal activity against Trypanosoma cruzi Y trypomastigotes infected in Swiss mouse assessed as mouse survival at 25 mg/kg, po administered twice daily via gavage for 5 days starting from 5 days post-infection and measured daily up to 40 days post-infection; format: functional, organism-based
# Outline: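 Male Swiss Webster mice (18-20 g, 4-5 weeks) infected i.p. with 10⁴ Y-strain bloodstream trypomastigotes; six per group. Oral gavage from 5 dpi for 5 consecutive days: test compound at 25 mg/kg b.i.d. (2.0 mg/mL in 10% EtOH, 0.1 M citrate pH 3.02), benznidazole at 100 mg/kg s.i.d. Parasites counted in 5 μL tail blood to 30 dpi; mortality followed daily to 40 dpi.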
# Trypanosoma cruzi [5] = assay: In vivo antitrypanosomal activity against Trypanosoma cruzi Y trypomastigotes infected in Swiss mouse assessed as reduction in parasitemia at 25 mg/kg, po administered twice daily via gavage for 5 days starting from 5 days post-infection and measured 8 days post-infection by light microscopic method relative to control; format: functional; design: scale not given: the % may be the effect or the level left
# Outline: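 Male Swiss Webster mice (18-20 g, six per group) were infected i.p. with 10⁴ Y-strain bloodstream trypomastigotes. Treatment began at 5 dpi, only in mice with detectable parasitemia. Dosing was 25 mg/kg b.i.d. by oral gavage for 5 days, using a 2.0 mg/mL formulation in 10% EtOH, 0.1 M citrate pH 3.02. Parasites in 5 μL tail-vein blood were counted microscopically up to 30 dpi, against vehicle-treated infected mice.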
# [6] = Toxicity in Swiss Webster mouse infected with Trypanosoma cruzi Y trypomastigotes assessed as body weight loss at 25 mg/kg, po administered twice daily for 5 days with 2 days interval for 3 cycles; format: organism-based; conditions: in vivo
# Outline: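 Y-strain-infected male Swiss Webster mice were dosed orally for 15 days (three rounds of 5 days, 2 drug-free days between) starting at 5 dpi. Regimens were 25 mg/kg b.i.d. or benznidazole 100 mg/kg s.i.d. Weight loss was recorded as a sign of toxicity, with mortality checked daily up to 53 dpi. There were six mice per group.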
# [7] = Drug metabolism in mouse liver microsomes assessed as UGT-mediated metabolism by measuring compound remaining at 5 uM incubated for 15 mins in presence of UDPGA by UPLC-MS analysis; format: ADME; conditions: read-out: Stability
# Outline: (§2)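 Compound incubated with male mouse, rat, dog or pooled human S9 fractions, with NADPH (phase I) or […], sampled at 0, 15, 30 and 60 min. Read-out is percent parent remaining. Two independent experiments of two biological replicates; diclofenac and fluconazole used as assay controls.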
# [8] = Drug metabolism in mouse liver microsomes assessed as CYP450-mediated metabolism by measuring parent compound remaining at 5 uM incubated for 30 mins in presence of NADPH by UPLC-MS analysis; format: ADME; conditions: read-out: Stability; outline: as §2
# [9] = Drug metabolism in mouse liver microsomes assessed as CYP450-mediated metabolism by measuring parent compound remaining at 5 uM incubated for 60 mins in presence of NADPH by UPLC-MS analysis; format: ADME; conditions: read-out: Stability
# [10] = Drug metabolism in mouse liver microsomes assessed as UGT-mediated metabolism by measuring compound remaining at 5 uM incubated for 60 mins in presence of UDPGA by UPLC-MS analysis; format: ADME; conditions: read-out: Stability; outline: as §2
# [11] = Toxicity in Swiss Webster mouse infected with Trypanosoma cruzi Y trypomastigotes assessed as appearance of clinical symptoms at 25 mg/kg, po administered twice daily via gavage for 5 days starting from 5 days post-infection and measured daily up to 40 days post-infection; format: organism-based; conditions: in vivo; outline: as §1
# [12] = Drug metabolism in dog liver microsomes assessed as UGT-mediated metabolism by measuring compound remaining at 5 uM incubated for 15 mins in presence of UDPGA by UPLC-MS analysis; format: ADME, Canis lupus familiaris; conditions: read-out: Stability; outline: as §2
# [13] = Drug metabolism in dog liver microsomes assessed as UGT-mediated metabolism by measuring compound remaining at 5 uM incubated for 60 mins in presence of UDPGA by UPLC-MS analysis; format: ADME, Canis lupus familiaris; conditions: read-out: Stability; outline: as §2
# [14] = target: UDP-glucuronosyltransferases (UGTs) (Homo sapiens, UniProt O60656+O75310+O75795+P06133+P0DTE4+P0DTE5+P16662+P19224+P22309+P22310+P35503+P35504+P36537+P54855+Q6UWM9+Q9BY64+Q9HAW7+Q9HAW8+Q9HAW9); assay: Drug metabolism in human liver S9 fraction assessed as UGT-mediated metabolism by measuring compound remaining at 5 uM incubated for 60 mins in presence of UDPGA by UPLC-MS analysis; format: ADME, subcellular; conditions: read-out: Stability; outline: as §2
# [15] = Drug metabolism in rat liver microsomes assessed as CYP450-mediated metabolism by measuring parent compound remaining at 5 uM incubated for 15 mins in presence of NADPH by UPLC-MS analysis; format: ADME; conditions: read-out: Stability; outline: as §2
# Cytochrome P450 [16] = target: T1, Cytochrome P450 (Homo sapiens, UniProt P04798+P05177+P05181+P08684+P10632+P10635+P11509+P11712+P13584+P20813+P20815+P20853+P24462+P24903+P33260+P33261+P51589+P78329+P98187+Q02928+Q08477+Q16678+Q16696+Q5TCH4+Q6VVX0+Q7Z449+Q8TAV3+Q96SQ9+Q9HB55); assay: Drug metabolism in human liver S9 fraction assessed as CYP450-mediated metabolism by measuring parent compound remaining at 5 uM incubated for 30 mins in presence of NADPH by UPLC-MS analysis; format: ADME, subcellular; conditions: read-out: Stability; outline: as §2
# Trypanosoma cruzi [17] = assay: In vivo antitrypanosomal activity against Trypanosoma cruzi Y trypomastigotes infected in Swiss mouse assessed as reduction in parasitemia at 25 mg/kg, po administered twice daily for 5 days with 2 days interval for 3 cycles and measured 9 days post-infection by light microscopy relative to control; format: functional; design: scale not given: the % may be the effect or the level left
# Outline: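 Male Swiss Webster mice infected i.p. with 10⁴ Y-strain bloodstream trypomastigotes; six per group. Oral gavage from 5 dpi for 15 days (three 5-day rounds, 2 days off): test compound 25 mg/kg b.i.d., benznidazole 100 mg/kg s.i.d. Parasites counted in 5 μL tail blood to 30 dpi; mortality followed to 53 dpi.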
# [18] = Selectivity index, ratio for EC50 for human MRC5 SV2 cells to EC50 for Trypanosoma cruzi Tulahuen CL2 amastigotes infected in human MRC5 SV2 cells; format: toxicity, cell-based; conditions: read-out: Ratio EC50
# Cytochrome P450 [19] = target: T1, Cytochrome P450; assay: Drug metabolism in human liver S9 fraction assessed as CYP450-mediated metabolism by measuring parent compound remaining at 5 uM incubated for 60 mins in presence of NADPH by UPLC-MS analysis; format: ADME, subcellular; conditions: read-out: Stability; outline: as §2
structure (smiles),measurement,setting,value
Nc1ccnc2c1c(I)cn2[C@@H]1O[C@H](CO)[C@@H](O)[C@H]1O,Activity,[1],Non-Toxic
same,EC50,Trypanosoma cruzi [2],> 70 µM
same,EC50,Trypanosoma cruzi [3],40 nM
same,Activity,Trypanosoma cruzi [4],Active
same,Activity,Trypanosoma cruzi [5],95%
same,Activity,[6],Non-Toxic
same,"remaining at 0.25 h, 5 µM",[7],102%
same,"remaining at 0.5 h, 5 µM",[8],95%
same,"remaining at 1 h, 5 µM",[9],94%
same,"remaining at 1 h, 5 µM",[10],101%
same,Activity,[11],Non-Toxic
same,"remaining at 0.25 h, 5 µM",[12],94%
same,"remaining at 1 h, 5 µM",[13],84%
same,"remaining at 1 h, 5 µM",[14],100%
same,"remaining at 0.25 h, 5 µM",[15],88%
same,"remaining at 0.5 h, 5 µM",Cytochrome P450 [16],96%
same,Activity,Trypanosoma cruzi [17],100%
same,selectivity ratio,[18],> 1600
same,"remaining at 1 h, 5 µM",Cytochrome P450 [19],92%
